Active and inactive are the calls of the source. The rule behind the calls is not given here. Starred links: 1 amine or outer side, 2 acyl side, 3 side chain; linkers in the order of their positions; H or OH if unused. Non-standard residues stand in square brackets, D forms with d. Residues, ends and D or L forms follow the SMILES beside them. Phe(4-Br) = N[C@@H](Cc1ccc(Br)cc1)C(=O)O; azaLeu = CC(C)CN(N[*:1])C(=O)[*:2]; αMeR = C[C@](N)(CCCNC(=N)N)C(=O)O; NMeL = CN[C@@H](CC(C)C)C(=O)O; αMeL = CC(C)C[C@](C)(N)C(=O)O; Nle = CCCC[C@H](N)C(=O)O; Aib = CC(C)(N)C(=O)O
Key:
Neprilysin [1] = biological target: T1, Neprilysin (Homo sapiens, UniProt P08473); assay: Drug degradation in human plasma assessed as NEP-mediated degradation by measuring amount of apelin remaining after 60 mins by RP-HPLC analysis; type: ADME; conditions: 1 h
Method in brief: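 Human plasma (20 μL) prewarmed to 37 °C, then 5 μL of 400 μM peptide added and incubated for set times; done in triplicate. Quenched with 10% aqueous TFA, dansyl-YVG internal standard added, and peptides recovered on a C18 spin column with 40% acetonitrile/0.1% TFA. Analysed by C18 RP-HPLC; peptide/standard peak-area ratio compared with the 0 min ratio.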

Neprilysin [2] = biological target: T1, Neprilysin; assay: Drug metabolism assessed as recombinant human NEP-medited peptide proteolysis at 1 mM up to 72 hrs by LC-MS analysis; type: ADME; conditions: 1000 µM
Method in brief: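 Recombinant human NEP, 3.1 nM final in 100 mM Tris, 100 mM NaCl, 10 μM ZnCl2, pH 7.5, preincubated 10 min at 37 °C. Then 5 μL of 1 mM peptide stock and dansyl-YVG internal standard added; incubated at 37 °C for up to 72 h. Extracted-ion LC−MS ratio of parent to standard compared with 0 h and converted to percent cleaved.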

Heart [3] = assay: Cardioprotective activity against Langendorff isolated mouse heart ischemia-reperfusion model assessed as maximum derivative change in systolic pressure over time at 1 uM administered for 10 mins during start of 40 mins reperfusion period post 30 mins ischemic induction; type: functional, tissue-based
Method in brief: (§1)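 Mouse hearts (heparinized, isoflurane 1.5−2%) excised and Langendorff-perfused at constant 80 mmHg with modified Krebs−Henseleit buffer, 37 °C, 95% O2/5% CO2, pH 7.4. After 10 min baseline, 30 min global ischemia, then 40 min reperfusion. Peptide at 1 μM given for the first 10 min of reperfusion, with saline sham and native apelin-17 as controls. Left ventricular function recorded continuously.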

Heart [4] = assay: Cardioprotective activity against Langendorff isolated mouse heart ischemia-reperfusion model assessed as minimum derivative change in diastolic pressure over time at 1 uM administered for 10 mins during start of 40 mins reperfusion period post 30 mins ischemic induction; type: functional, tissue-based; method in brief: as §1
Heart [5] = assay: Cardioprotective activity against Langendorff isolated mouse heart ischemia-reperfusion model assessed as improvement in LVDP at 1 uM administered for 10 mins during start of 40 mins reperfusion period post 30 mins ischemic induction; type: functional, tissue-based; method in brief: as §1
Mus musculus [6] = assay: Cardiotoxicity in anesthetized mouse assessed as induction of tachycardia at 1.4 uM/kg, iv relative to control; type: toxicity, organism-based; conditions: in vivo, 1.4 µmol/kg
Method in brief: (§2)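 Mice under 1.5% isoflurane, body temperature held at 36 °C on a heating pad. Aorta cannulated via the right carotid artery with a 1.2F PV loop catheter to record arterial pressure and heart rate continuously. Peptide given systemically through the right internal jugular vein.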

Heart [7] = assay: Cardioprotective activity against Langendorff isolated mouse heart ischemia-reperfusion model assessed as improvement in RPP at 1 uM administered for 10 mins during start of 40 mins reperfusion period post 30 mins ischemic induction; type: functional, tissue-based; method in brief: as §1
Mus musculus [8] = assay: Cardiovascular activity in anesthetized mouse assessed as decrease in blood pressure at 1.4 uM/kg, iv relative to control; type: functional, organism-based; method in brief: as §2
Neprilysin [9] = biological target: T1, Neprilysin; assay: Inhibition of recombinant human NEP using pyr-1-apelin-13 as substrate assessed as peptide degradation at 1 mM preincubated for 10 mins followed by substrate addition measured after 72 hrs by LC-MS analysis; conditions: 1000 µM
Method in brief: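 Recombinant human NEP, 3.1 nM in Tris/NaCl/10 μM ZnCl2 buffer, pH 7.5, preincubated 10 min at 37 °C with 5 μL of 1 mM analogue stock (equimolar to substrate) plus dansyl-YVG standard. Then 5 μL of 1 mM pyr-1-apelin-13 added. Aliquots taken at 0, 1, 4, 24 and 72 h and analysed by LC−MS; duplicate per time point.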

T1 sequence (P08473 whole entry): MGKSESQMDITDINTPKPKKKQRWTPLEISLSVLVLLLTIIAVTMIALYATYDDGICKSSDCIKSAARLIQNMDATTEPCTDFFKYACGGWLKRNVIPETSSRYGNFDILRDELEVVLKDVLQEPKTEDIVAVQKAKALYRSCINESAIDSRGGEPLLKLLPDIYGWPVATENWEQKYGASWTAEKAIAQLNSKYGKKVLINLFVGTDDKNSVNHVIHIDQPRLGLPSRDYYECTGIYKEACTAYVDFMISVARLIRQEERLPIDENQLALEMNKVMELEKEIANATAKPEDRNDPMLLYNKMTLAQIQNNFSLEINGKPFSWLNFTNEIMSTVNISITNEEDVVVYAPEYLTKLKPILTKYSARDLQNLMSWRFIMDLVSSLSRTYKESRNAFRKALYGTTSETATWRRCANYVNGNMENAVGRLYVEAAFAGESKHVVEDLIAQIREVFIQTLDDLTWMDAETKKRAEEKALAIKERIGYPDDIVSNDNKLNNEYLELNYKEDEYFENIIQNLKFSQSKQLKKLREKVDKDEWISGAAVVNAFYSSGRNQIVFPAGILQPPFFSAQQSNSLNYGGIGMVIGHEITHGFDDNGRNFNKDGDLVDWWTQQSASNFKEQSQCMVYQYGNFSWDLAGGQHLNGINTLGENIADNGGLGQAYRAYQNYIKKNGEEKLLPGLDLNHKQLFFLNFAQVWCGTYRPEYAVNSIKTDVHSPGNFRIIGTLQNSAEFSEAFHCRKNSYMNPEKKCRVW

Drug degradation (Neprilysin [1])	Drug metabolism (Neprilysin [2])	inhibition (INH) (Neprilysin [9])	SMILES	Activity (Heart [3])	Activity (Heart [4])	Activity (Heart [5])	Activity (Mus musculus [6])	Activity (Heart [7])	Activity (Mus musculus [8])
12%	Metabolite_Detected		CSCC[C@H](NC(=O)[C@@H]1CCCN1C(=O)CNC(=O)[C@H](CCCCN)NC(=O)[C@H](Cc1cnc[nH]1)NC(=O)[C@H](CO)NC(=O)[C@H](CC(C)C)NC(=O)[C@H](CCCNC(=N)N)NC(=O)[C@@H]1CCCN1C(=O)[C@H](CCCNC(=N)N)NC(=O)[C@@H]1CCC(=O)N1)C(=O)N1CCC[C@H]1C(=O)N[C@@H](Cc1ccccc1)C(=O)O						
62%	Metabolite_Notdetected	Not Active	CCCC[C@H](NC(=O)[C@@H]1CCCN1C(=O)CNC(=O)[C@H](CCCCN)NC(=O)[C@H](Cc1c[nH]cn1)NC(=O)[C@H](CO)NC(=O)[C@H](CC(C)C)NC(=O)[C@](C)(CCCNC(=N)N)NC(=O)[C@@H]1CCCN1C(=O)[C@H](CCCNC(=N)N)NC(=O)[C@@H]1CCC(=O)N1)C(=O)NC(C)(C)C(=O)N[C@@H](Cc1ccc(Br)cc1)C(=O)O						
22%	Metabolite_Notdetected	Not Active	CCCC[C@H](NC(=O)[C@@H]1CCCN1C(=O)CNC(=O)[C@H](CCCCN)NC(=O)[C@H](Cc1c[nH]cn1)NC(=O)[C@H](CO)NC(=O)[C@@H](CC(C)C)NC(=O)[C@H](CCCNC(=N)N)NC(=O)[C@@H]1CCCN1C(=O)[C@H](CCCNC(=N)N)NC(=O)[C@@H]1CCC(=O)N1)C(=O)NC(C)(C)C(=O)N[C@@H](Cc1ccc(Br)cc1)C(=O)O						inactive
2%	Metabolite_Notdetected	Not Active	CCCC[C@H](NC(=O)[C@@H]1CCCN1C(=O)CNC(=O)[C@H](CCCCN)NC(=O)[C@H](Cc1c[nH]cn1)NC(=O)[C@H](CO)NC(=O)N(CC(C)C)NC(=O)[C@H](CCCNC(=N)N)NC(=O)[C@@H]1CCCN1C(=O)[C@H](CCCNC(=N)N)NC(=O)[C@@H]1CCC(=O)N1)C(=O)NC(C)(C)C(=O)N[C@@H](Cc1ccc(Br)cc1)C(=O)O	inactive	inactive	inactive		inactive	
47%	Metabolite_Notdetected	Not Active	CCCC[C@H](NC(=O)[C@@H]1CCCN1C(=O)CNC(=O)[C@H](CCCCN)NC(=O)[C@H](Cc1c[nH]cn1)NC(=O)[C@H](CO)NC(=O)[C@H](CC(C)C)N(C)C(=O)[C@H](CCCNC(=N)N)NC(=O)[C@@H]1CCCN1C(=O)[C@H](CCCNC(=N)N)NC(=O)[C@H](CCC(N)=O)NC(=O)[C@H](CCCNC(=N)N)NC(=O)[C@H](CCCNC(=N)N)NC(=O)[C@H](Cc1ccccc1)NC(=O)[C@@H](N)CCCCN)C(=O)NC(C)(C)C(=O)N[C@@H](Cc1ccc(Br)cc1)C(=O)O (H-KFRRQRPR[NMeL]SHKGP[Nle][Aib][Phe(4-Br)]-OH)	Active	Active	Active	Toxic	Active	Active
68%	Metabolite_Notdetected	Not Active	CCCC[C@H](NC(=O)[C@@H]1CCCN1C(=O)CNC(=O)[C@H](CCCCN)NC(=O)[C@H](Cc1c[nH]cn1)NC(=O)[C@H](CO)NC(=O)N(CC(C)C)NC(=O)[C@H](CCCNC(=N)N)NC(=O)[C@@H]1CCCN1C(=O)[C@H](CCCNC(=N)N)NC(=O)[C@H](CCC(N)=O)NC(=O)[C@H](CCCNC(=N)N)NC(=O)[C@H](CCCNC(=N)N)NC(=O)[C@H](Cc1ccccc1)NC(=O)[C@@H](N)CCCCN)C(=O)NC(C)(C)C(=O)N[C@@H](Cc1ccc(Br)cc1)C(=O)O (H-KFRRQRPR[azaLeu]SHKGP[Nle][Aib][Phe(4-Br)]-OH)	Active	Active	Active	Toxic	Active	Active

Second part, the compound before the results:

SMILES	Drug degradation (Neprilysin [1])	Drug metabolism (Neprilysin [2])	inhibition (INH) (Neprilysin [9])	Activity (Heart [3])	Activity (Heart [4])	Activity (Heart [5])	Activity (Mus musculus [6])	Activity (Heart [7])	Activity (Mus musculus [8])
CSCC[C@H](NC(=O)[C@@H]1CCCN1C(=O)CNC(=O)[C@H](CCCCN)NC(=O)[C@H](Cc1cnc[nH]1)NC(=O)[C@H](CO)NC(=O)[C@H](CC(C)C)NC(=O)[C@H](CCCNC(=N)N)NC(=O)[C@@H]1CCCN1C(=O)[C@H](CCCNC(=N)N)NC(=O)[C@H](CCC(N)=O)NC(=O)[C@H](CCCNC(=N)N)NC(=O)[C@H](CCCNC(=N)N)NC(=O)[C@H](Cc1ccccc1)NC(=O)[C@@H](N)CCCCN)C(=O)N1CCC[C@H]1C(=O)N[C@@H](Cc1ccccc1)C(=O)O	39%	Metabolite_Detected		Active	Active	Active	Toxic	Active	Active
CCCC[C@H](NC(=O)[C@@H]1CCCN1C(=O)CNC(=O)[C@H](CCCCN)NC(=O)[C@H](Cc1c[nH]cn1)NC(=O)[C@H](CO)NC(=O)[C@H](CC(C)C)NC(=O)[C@H](CCCNC(=N)N)NC(=O)[C@@H]1CCCN1C(=O)[C@H](CCCNC(=N)N)NC(=O)[C@H](CCC(N)=O)NC(=O)[C@H](CCCNC(=N)N)NC(=O)[C@H](CCCNC(=N)N)NC(=O)[C@H](Cc1ccccc1)NC(=O)[C@@H](N)CCCCN)C(=O)NC(C)(C)C(=O)N[C@@H](Cc1ccc(Br)cc1)C(=O)O (H-KFRRQRPRLSHKGP[Nle][Aib][Phe(4-Br)]-OH)	35%	Metabolite_Detected					Toxic		Active
CCCC[C@H](NC(=O)[C@@H]1CCCN1C(=O)CNC(=O)[C@H](CCCCN)NC(=O)[C@H](Cc1c[nH]cn1)NC(=O)[C@H](CO)NC(=O)[C@@H](CC(C)C)NC(=O)[C@H](CCCNC(=N)N)NC(=O)[C@@H]1CCCN1C(=O)[C@H](CCCNC(=N)N)NC(=O)[C@H](CCC(N)=O)NC(=O)[C@H](CCCNC(=N)N)NC(=O)[C@H](CCCNC(=N)N)NC(=O)[C@H](Cc1ccccc1)NC(=O)[C@@H](N)CCCCN)C(=O)NC(C)(C)C(=O)N[C@@H](Cc1ccc(Br)cc1)C(=O)O (H-KFRRQRPR[dL]SHKGP[Nle][Aib][Phe(4-Br)]-OH)	80%	Metabolite_Notdetected	Not Active				Toxic		
CCCC[C@H](NC(=O)[C@@H]1CCCN1C(=O)CNC(=O)[C@H](CCCCN)NC(=O)[C@H](Cc1c[nH]cn1)NC(=O)[C@H](CO)NC(=O)[C@](C)(CC(C)C)NC(=O)[C@H](CCCNC(=N)N)NC(=O)[C@@H]1CCCN1C(=O)[C@H](CCCNC(=N)N)NC(=O)[C@H](CCC(N)=O)NC(=O)[C@H](CCCNC(=N)N)NC(=O)[C@H](CCCNC(=N)N)NC(=O)[C@H](Cc1ccccc1)NC(=O)[C@@H](N)CCCCN)C(=O)NC(C)(C)C(=O)N[C@@H](Cc1ccc(Br)cc1)C(=O)O (H-KFRRQRPR[αMeL]SHKGP[Nle][Aib][Phe(4-Br)]-OH)	48%	Metabolite_Notdetected	Not Active				Toxic		
CCCC[C@H](NC(=O)[C@@H]1CCCN1C(=O)CNC(=O)[C@H](CCCCN)NC(=O)[C@H](Cc1c[nH]cn1)NC(=O)[C@H](CO)NC(=O)[C@H](CC(C)C)NC(=O)[C@](C)(CCCNC(=N)N)NC(=O)[C@@H]1CCCN1C(=O)[C@H](CCCNC(=N)N)NC(=O)[C@H](CCC(N)=O)NC(=O)[C@H](CCCNC(=N)N)NC(=O)[C@H](CCCNC(=N)N)NC(=O)[C@H](Cc1ccccc1)NC(=O)[C@@H](N)CCCCN)C(=O)NC(C)(C)C(=O)N[C@@H](Cc1ccc(Br)cc1)C(=O)O (H-KFRRQRP[αMeR]LSHKGP[Nle][Aib][Phe(4-Br)]-OH)	55%	Metabolite_Notdetected	Not Active				Toxic		

Source: ChEMBL document CHEMBL4038314, “Synthetic Modification within the "RPRL" Region of Apelin Peptides: Impact on Cardiovascular Activity and Stability to Neprilysin and Plasma Degradation” (J Med Chem, 2017)
